Measured values published in ChEMBL document CHEMBL3352437, “Novel 3,5-bis(arylidene)-4-oxo-1-piperidinyl dimers: structure-activity relationships and potent antileukemic and antilymphoma cytotoxicity” (Eur J Med Chem, 2014).
pIC50: −log10 of the molar value.

Columns and labels:
HS27 = assay: Cytotoxicity against human HS27 cells assessed as dead cells at 1 uM after 24 hrs; format: cell-based; settings: hs27, 24 h
Outline: (§1)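 Compounds added from DMSO solutions to cells in medium (RPMI; DMEM for Hs-27 fibroblasts) and incubated 24 h at 37°C. Membrane disruption scored by propidium iodide uptake. Result is percentage of dead cells, average of three independent experiments.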

[1] = Cytotoxicity against human NCI60 cells assessed as inhibition of tumor growth after 24 hrs; format: functional, cell-based; settings: NCI60, 24 h
HCC70 = assay: Cytotoxicity against human HCC70 cells assessed as dead cells at 1 uM after 24 hrs; format: functional
Outline: (§2)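 Dienones added as DMSO solutions to cells in RPMI medium and incubated 24 h at 37°C. Cytotoxicity was scored as cell-membrane disruption by propidium iodide staining and expressed as percentage of dead cells, averaged over three independent experiments.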

Raji = assay: Cytotoxicity against human Raji cells assessed as dead cells at 1 uM after 24 hrs; format: functional; outline: as §2
LAPC4 = assay: Cytotoxicity against human LAPC4 cells assessed as dead cells at 1 uM after 24 hrs; format: functional; outline: as §2
HCC 2998 = assay: Cytotoxicity against human HCC2998 cells assessed as inhibition of tumor growth after 24 hrs; format: functional, cell-based; settings: HCC 2998, 24 h
HeLa = assay: Antiproliferative activity against human HeLa cells after 72 hrs by coulter counting analysis; format: functional, cell-based
Outline: (§3)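 Cells exposed to a range of concentrations in RPMI 1640 at 37°C for 72 h. Surviving cells counted by Coulter counter. IC50 taken from concentration-response curves, mean ± SD of at least three independent experiments.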

[2] = Cytotoxicity against human HuT-102 cells assessed as dead cells at 1 uM after 24 hrs; format: functional; outline: as §2
SR = assay: Antileukemic activity against human SR cells assessed as inhibition of tumor growth after 24 hrs; format: functional, cell-based
[3] = Cytotoxicity against human MDA231 cells assessed as dead cells at 1 uM after 24 hrs; format: functional, MDA-MB-231; outline: as §2
[4] = Cytotoxicity against human NALM6 cells assessed as dead cells at 1 uM after 24 hrs; format: functional, NALM-6; outline: as §2
MCF7 = assay: Cytotoxicity against human MCF7 cells assessed as dead cells at 1 uM after 24 hrs; format: functional; outline: as §2
[5] = Cytotoxicity against human MCF10A cells assessed as dead cells at 1 uM after 24 hrs; format: cell-based; settings: mcf-10a; outline: as §1
L1210 = assay: Antiproliferative activity against mouse L1210 cells after 72 hrs by coulter counting analysis; format: functional, cell-based; settings: L1210, 72 h
[6] = Antiproliferative activity against human Molt4/C8 cells after 72 hrs by coulter counting analysis; format: functional, cell-based; settings: MOLT-4, 72 h; outline: as §3
BJAB = assay: Cytotoxicity against human BJAB cells assessed as dead cells at 1 uM after 24 hrs; format: functional; outline: as §2
KM12 = assay: Cytotoxicity against human KM12 cells assessed as inhibition of tumor growth after 24 hrs; format: functional, cell-based; settings: KM12, 24 h
EL4 = assay: Cytotoxicity against mouse EL4 cells assessed as dead cells at 1 uM after 24 hrs; format: functional; outline: as §2
Jurkat = assay: Cytotoxicity against human Jurkat cells assessed as dead cells at 1 uM after 24 hrs; format: functional; outline: as §2
K562 = assay: Antileukemic activity against human K562 cells assessed as inhibition of tumor growth after 24 hrs; format: functional, cell-based; settings: K562, 24 h
CCRF-CEM [7] = assay: Cytotoxicity against human CEM cells assessed as dead cells at 1 uM after 24 hrs; format: functional; outline: as §2
[8] = Cytotoxicity against human 22Rvl cells assessed as dead cells at 1 uM after 24 hrs; format: functional; outline: as §2
[9] = Cytotoxicity against human HCT15 cells assessed as inhibition of tumor growth after 24 hrs; format: functional, cell-based; settings: HCT-15, 24 h
[10] = Cytotoxicity against human MOLT3 cells assessed as dead cells at 1 uM after 24 hrs; format: functional, MOLT-3; outline: as §2
[11] = Antileukemic activity against human RPMI8226 cells assessed as inhibition of tumor growth after 24 hrs; format: functional, cell-based; settings: rpmi-8226
HL-60(TB) = assay: Antileukemic activity against human HL-60(TB) cells assessed as inhibition of tumor growth after 24 hrs; format: functional, cell-based; settings: HL-60, 24 h
CCRF-CEM [12] = assay: Antiproliferative activity against human CEM cells after 72 hrs by coulter counting analysis; format: functional, cell-based; outline: as §3
COLO 205 = assay: Cytotoxicity against human COLO205 cells assessed as inhibition of tumor growth after 24 hrs; format: functional, cell-based; settings: COLO 205, 24 h
DU-145 = assay: Cytotoxicity against human DU145 cells assessed as dead cells at 1 uM after 24 hrs; format: functional; outline: as §2
YT = assay: Cytotoxicity against human YT cells assessed as dead cells at 1 uM after 24 hrs; format: functional; outline: as §2
Ramos = assay: Cytotoxicity against human Ramos cells assessed as dead cells at 1 uM after 24 hrs; format: functional; outline: as §2
SW-620 = assay: Cytotoxicity against human SW620 cells assessed as inhibition of tumor growth after 24 hrs; format: functional, cell-based; settings: SW-620, 24 h
[13] = Cytotoxicity against human SupT1 cells assessed as dead cells at 1 uM after 24 hrs; format: functional, SUP-T1; outline: as §2

Structure (SMILES): O=C1/C(=C/c2ccc(F)cc2)CN(C(=O)C(=O)N2C/C(=C\c3ccc(F)cc3)C(=O)/C(=C/c3ccc(F)cc3)C2)C/C1=C\c1ccc(F)cc1
- Activity (HS27): 0.6%
- pIC50 [1]: 6.24
- Activity (HCC70): 6.6%
- Activity (Raji): 33.5%
- Activity (LAPC4): 11.3%
- pIC50 (HCC 2998): 6.21
- pIC50 (HeLa): 6.41
- Activity [2]: 64.4%
- pIC50 (SR): 6.80
- Activity [3]: 5.5%
- Activity [4]: 61.6%
- Activity (MCF7): 16.2%
- Activity [5]: 7.7%
- pIC50 (L1210): 6.37
- pIC50 [6]: 7.08
- Activity (BJAB): 61.8%
- pIC50 (KM12): 6.52
- Activity (EL4): 34.7%
- Activity (Jurkat): 87.8%
- pIC50 (K562): 6.55
- Activity (CCRF-CEM [7]): 85.3%
- Activity [8]: 30.1%
- pIC50 [9]: 6.80
- Activity [10]: 3.1%
- pIC50 [11]: 6.92
- pIC50 (HL-60(TB)): 5.95
- pIC50 (CCRF-CEM [12]): 6.66
- pIC50 (COLO 205): 6.20
- Activity (DU-145): 15.2%
- Activity (YT): 17.1%
- Activity (Ramos): 53.3%
- pIC50 (SW-620): 6.49
- Activity [13]: 35.6%

Structure (SMILES): O=C1/C(=C\c2ccc(Cl)cc2)CN(C(=O)CC(=O)N2C/C(=C\c3ccc(Cl)cc3)C(=O)/C(=C/c3ccc(Cl)cc3)C2)C/C1=C\c1ccc(Cl)cc1
- Activity (HS27): 5.7%
- pIC50 [1]: 7.05
- Activity (HCC70): 7.8%
- Activity (Raji): 32.7%
- Activity (LAPC4): 1%
- pIC50 (HCC 2998): 6.89
- pIC50 (HeLa): 6.09
- Activity [2]: 20.4%
- pIC50 (SR): 8.00
- Activity [3]: 32.7%
- Activity [4]: 68.6%
- Activity (MCF7): 19.5%
- Activity [5]: 3.1%
- pIC50 (L1210): 6.07
- pIC50 [6]: 5.98
- Activity (BJAB): 49.9%
- pIC50 (KM12): 6.80
- Activity (EL4): 55.4%
- Activity (Jurkat): 85.3%
- pIC50 (K562): 7.52
- Activity (CCRF-CEM [7]): 83%
- Activity [8]: 1.7%
- pIC50 [9]: 7.22
- Activity [10]: 20.6%
- pIC50 [11]: 7.70
- pIC50 (HL-60(TB)): 6.96
- pIC50 (CCRF-CEM [12]): 5.97
- pIC50 (COLO 205): 7.10
- Activity (DU-145): 40.3%
- Activity (YT): 16.8%
- Activity (Ramos): 86.3%
- pIC50 (SW-620): 7.52
- Activity [13]: 21.1%

Structure (SMILES): O=C1/C(=C/c2ccc(Cl)cc2)CN(C(=O)C(=O)N2C/C(=C\c3ccc(Cl)cc3)C(=O)/C(=C/c3ccc(Cl)cc3)C2)C/C1=C\c1ccc(Cl)cc1
- Activity (HS27): 0%
- pIC50 [1]: 6.66
- Activity (HCC70): 8.4%
- Activity (Raji): 35.7%
- Activity (LAPC4): 27%
- pIC50 (HCC 2998): 6.51
- pIC50 (HeLa): 6.19
- Activity [2]: 31.4%
- pIC50 (SR): 7.70
- Activity [3]: 10%
- Activity [4]: 59%
- Activity (MCF7): 17.8%
- Activity [5]: 2.2%
- pIC50 (L1210): 6.26
- pIC50 [6]: 6.53
- Activity (BJAB): 43.1%
- pIC50 (KM12): 6.68
- Activity (EL4): 52.5%
- Activity (Jurkat): 78.5%
- pIC50 (K562): 6.89
- Activity (CCRF-CEM [7]): 59.9%
- Activity [8]: 13.6%
- pIC50 [9]: 6.85
- Activity [10]: 0.4%
- pIC50 [11]: 7.30
- pIC50 (HL-60(TB)): 6.72
- pIC50 (CCRF-CEM [12]): 6.10
- pIC50 (COLO 205): 6.80
- Activity (DU-145): 33.1%
- Activity (YT): 21.5%
- Activity (Ramos): 82.9%
- pIC50 (SW-620): 6.74
- Activity [13]: 18.1%

Structure (SMILES): Cc1ccc(/C=C2/CN(C(=O)CC(=O)N3C/C(=C\c4ccc(C)cc4)C(=O)/C(=C/c4ccc(C)cc4)C3)C/C(=C\c3ccc(C)cc3)C2=O)cc1
- Activity (HS27): 26.5%
- pIC50 [1]: 6.72
- Activity (HCC70): 10.1%
- Activity (Raji): 46.5%
- Activity (LAPC4): 7%
- pIC50 (HCC 2998): 6.52
- pIC50 (HeLa): 5.54
- Activity [2]: 50.9%
- pIC50 (SR): 7.30
- Activity [3]: 8.6%
- Activity [4]: 67.6%
- Activity (MCF7): 19.1%
- Activity [5]: 15.4%
- pIC50 (L1210): 5.27
- pIC50 [6]: 5.72
- Activity (BJAB): 60.2%
- pIC50 (KM12): 6.77
- Activity (EL4): 66.9%
- Activity (Jurkat): 85.5%
- pIC50 (K562): 7.00
- Activity (CCRF-CEM [7]): 85.7%
- Activity [8]: 6.3%
- pIC50 [9]: 7.10
- Activity [10]: 21.3%
- pIC50 [11]: 7.52
- pIC50 (HL-60(TB)): 6.64
- pIC50 (CCRF-CEM [12]): 5.46
- pIC50 (COLO 205): 6.77
- Activity (DU-145): 21.9%
- Activity (YT): 29.1%
- Activity (Ramos): 83%
- pIC50 (SW-620): 6.82
- Activity [13]: 23.6%

Structure (SMILES): COc1ccc(/C=C2\CN(C(=O)C(=O)N3C/C(=C\c4ccc(OC)cc4)C(=O)/C(=C/c4ccc(OC)cc4)C3)C/C(=C\c3ccc(OC)cc3)C2=O)cc1
- Activity (HS27): 0.6%
- Activity (HCC70): 14.7%
- Activity (Raji): 69.1%
- Activity (LAPC4): 1.9%
- pIC50 (HeLa): 4.22
- Activity [2]: 6.7%
- Activity [3]: 0.6%
- Activity [4]: 62.6%
- Activity (MCF7): 16.2%
- Activity [5]: 9.9%
- pIC50 (L1210): 3.69
- pIC50 [6]: 4.48
- Activity (BJAB): 45.8%
- Activity (EL4): 71.7%
- Activity (Jurkat): 72%
- Activity (CCRF-CEM [7]): 71.9%
- Activity [8]: 0%
- Activity [10]: 49.6%
- pIC50 (CCRF-CEM [12]): 4.02
- Activity (DU-145): 11.4%
- Activity (YT): 5.8%
- Activity (Ramos): 53.7%
- Activity [13]: 15.2%
